These results are taken from ChEMBL document CHEMBL4396949, “Anti-cancer potential of novel glycosylated 1,4-substituted triazolylchalcone derivatives” (Bioorg Med Chem Lett, 2019).

The subject of one series is MDA-MB-468. Description: Antiproliferative activity against human MDA-MB-468 cells incubated for 24 hrs by MTT assay. The class given is functional. Particulars: MDA-MB-468, 24 h, read-out: LD50 (the source's name). A digest of the protocol:
(§1)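 Cells exposed to compounds at […]; viability read by MTT assay. LD50 derived from concentration-response. MDA-MB-468: triple-negative (ER-, PR-, HER2-) breast cancer. MCF-7: ER+, PR+, HER2- breast cancer. WI-38: non-cancerous lung fibroblasts. Selectivity index taken as WI-38 LD50 divided by cancer-cell LD50.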
A general note: Tetrazolium assays rely on reduction of a dye to a coloured formazan, in cell work by metabolically active cells.

A further series deals with MCF7. Description: Antiproliferative activity against human MCF7 cells incubated for 24 hrs by MTT assay. The class given is functional. Particulars: MCF7, 24 h, read-out: LD50 (the source's name). A digest of the protocol: as §1
A short description of series [1]: Antiproliferative activity against human WI38 cells incubated for 24 hrs by MTT assay. The class given is cell-based, WI-38. The following applies: read-out: LD50. A digest of the protocol: as §1
A short description of series [2]: Selectivity index, ratio of LD50 for human WI38 cells to LD50 for human MCF7 cells. The format is toxicity. Particulars: WI38 cells and MCF7 cells, read-out: Selectivity Index. A digest of the protocol: (§2)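 MTT cytotoxicity after exposure to […] in MDA-MB-468, MCF-7 and WI-38 fibroblasts; LD50 determined per line; selectivity index calculated as WI-38 LD50 divided by cancer-cell LD50.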

Series [3] in a line: Selectivity index, ratio of LD50 for human WI38 cells to LD50 for human MDA-MB-468 cells. The format is toxicity. Particulars: WI38 cells and MDA-MB-468 cells, read-out: Selectivity Index. In outline:
as §2

Take `O=C(/C=C/c1cc(Cl)cc(Cl)c1)c1ccc(OCc2cn([C@@H]3O[C@H](CO)[C@@H](O)[C@H](O)[C@H]3O)nn2)cc1`: the figures for the CC50 with MDA-MB-468 and in the series with MCF7 were 62 µM and 74 µM, respectively. Further, the CC50 at 24 h in series [1] is 64 µM. In addition, the figures for the selectivity ratio in series [2] and in series [3] were 0.86 and 1.03, respectively.
`COc1cc(/C=C/C(=O)c2ccc([N+](=O)[O-])cc2)ccc1OCc1cn([C@@H]2O[C@H](CO)[C@@H](O)[C@H](O)[C@H]2O)nn1`: the CC50 in the series on MDA-MB-468 worked out at 68 µM; in the series on MCF7, 76 µM. In addition, in series [1], the CC50 at 24 h was 75 µM. Also, the selectivity ratio came to 0.99 in series [2] and 1.02 in series [3].
Turning to `O=C(/C=C/c1ccc(OCc2ccccc2)cc1)c1ccc(OCc2cn([C@@H]3O[C@H](CO)[C@@H](O)[C@H](O)[C@H]3O)nn2)cc1`, the values for the CC50 in the series on MDA-MB-468 and in the series with MCF7 were 57 µM and 79 µM, respectively. Besides, in series [1], the CC50 at 24 h is 68 µM. In addition, the figures for the selectivity ratio in series [2] and in series [3] were 0.86 and 1.19, respectively.
For the molecule `COc1cc(/C=C/C(=O)c2ccccc2)ccc1OCc1cn([C@@H]2O[C@H](CO)[C@@H](O)[C@H](O)[C@H]2O)nn1`, the CC50 with MDA-MB-468 worked out at 89 µM; in the series on MCF7 it was 123 µM. Further, the CC50 at 24 h in series [1] is 98 µM. The selectivity ratio in series [2] stood at 0.8; in series [3] it was 1.1.
In the case of `COc1cc(/C=C/C(=O)c2cc(OC)c(OC)c(OC)c2)ccc1OCc1cn([C@@H]2O[C@H](CO)[C@@H](O)[C@H](O)[C@H]2O)nn1`, the CC50 turned out to be 73 µM with MDA-MB-468 and 87 µM in the series on MCF7. Moreover, the CC50 at 24 h in series [1] is 67 µM. Further, the selectivity ratio in series [2] worked out at 0.77; in series [3], 0.92.
In the case of `COc1cc([C@@H]2c3cc4c(cc3[C@@H](O[C@@H]3O[C@@H]5CO[C@@H](C)O[C@H]5[C@H](O)[C@H]3O)[C@H]3COC(=O)[C@H]23)OCO4)cc(OC)c1O` [ETOPOSIDE], the figures for the CC50 with MDA-MB-468 and in the series on MCF7 were 34 µM and 38 µM, respectively. For the same molecule, the CC50 at 24 h in series [1] stood at 36 µM. Besides, the selectivity ratio is 0.95 in series [2] and 1.06 in series [3].
The corresponding values for `COc1ccc(/C=C/C(=O)c2ccc(OCc3cn([C@@H]4O[C@H](CO)[C@@H](O)[C@H](O)[C@H]4O)nn3)cc2)cc1OC` are 88 µM, 115 µM, 95 µM, 0.83 and 1.08.
The corresponding values for `COc1cc(/C=C/C(=O)c2ccc(Br)cc2)ccc1OCc1cn([C@@H]2O[C@H](CO)[C@@H](O)[C@H](O)[C@H]2O)nn1` are 65 µM, 99 µM, 89 µM, 0.9 and 1.37.
Consider `COc1cc(/C=C/C(=O)c2ccc(OCc3cn([C@@H]4O[C@H](CO)[C@@H](O)[C@H](O)[C@H]4O)nn3)cc2)cc(OC)c1`, for which the results for the CC50 with MDA-MB-468 and in the series with MCF7 were 33 µM and 72 µM, respectively. Also, the CC50 at 24 h in series [1] amounted to 52 µM. Besides, the selectivity ratio was 0.72 in series [2] and 1.56 in series [3].
As to `COc1ccc(C(=O)/C=C/c2ccc(OCc3cn([C@@H]4O[C@H](CO)[C@@H](O)[C@H](O)[C@H]4O)nn3)c(OC)c2)cc1OC`, the figures for the CC50 in the series with MDA-MB-468 and in the series with MCF7 were 67 µM and 66 µM, respectively. In addition, the CC50 at 24 h in series [1] turned out to be 96 µM. For the same molecule, the selectivity ratio in series [2] was 1.45; in series [3], 1.43.
As to `CCOc1ccc(/C=C/C(=O)c2ccc(OCc3cn([C@@H]4O[C@H](CO)[C@@H](O)[C@H](O)[C@H]4O)nn3)cc2)cc1`, the CC50 worked out at 74 µM with MDA-MB-468 and 68 µM in the series on MCF7. Further, the CC50 at 24 h in series [1] came to 78 µM. The selectivity ratio was 1.15 in series [2] and 1.05 in series [3].
Consider `CC(=O)O[C@H]1C(=O)[C@@]2(C)[C@H]([C@H](OC(=O)c3ccccc3)[C@]3(O)C[C@H](OC(=O)[C@H](O)[C@@H](NC(=O)c4ccccc4)c4ccccc4)C(C)=C1C3(C)C)[C@]1(OC(C)=O)CO[C@@H]1C[C@@H]2O` [PACLITAXEL], for which the CC50 is 27 µM in the series on MDA-MB-468 and 29 µM in the series with MCF7. In series [1], the CC50 at 24 h amounted to 35 µM. Also, the selectivity ratio in series [2] came out at 1.2; in series [3] it was 1.29.
In the case of `COc1cccc(/C=C/C(=O)c2ccc(OCc3cn([C@@H]4O[C@H](CO)[C@@H](O)[C@H](O)[C@H]4O)nn3)cc2)c1`, the CC50 in the series with MDA-MB-468 is 77 µM; in the series on MCF7 it was 63 µM. Besides, the CC50 at 24 h in series [1] turned out to be 73 µM. The selectivity ratio in series [2] stood at 1.16; in series [3], 0.94.
Consider `COc1ccc(/C=C/C(=O)c2ccc(OCc3cn([C@@H]4O[C@H](CO)[C@@H](O)[C@H](O)[C@H]4O)nn3)cc2)cc1`, for which the CC50 in the series on MDA-MB-468 was 39 µM; in the series with MCF7 it was 53 µM. The CC50 at 24 h in series [1] is 72 µM. The selectivity ratio was found to be 1.36 in series [2] and 1.84 in series [3].
With `O=C(/C=C/c1ccccc1Cl)c1ccc(OCc2cn([C@@H]3O[C@H](CO)[C@@H](O)[C@H](O)[C@H]3O)nn2)cc1`, the CC50 is 64 µM in the series on MDA-MB-468 and 72 µM in the series with MCF7. Further, the CC50 at 24 h in series [1] turned out to be 68 µM. The selectivity ratio in series [2] worked out at 0.94; in series [3], 1.06.
Consider `COc1ccccc1/C=C/C(=O)c1ccc(OCc2cn([C@@H]3O[C@H](CO)[C@@H](O)[C@H](O)[C@H]3O)nn2)cc1`, for which the figures for the CC50 with MDA-MB-468 and in the series on MCF7 were 79 µM and 97 µM, respectively. The CC50 at 24 h in series [1] came out at 103 µM. Also, the selectivity ratio in series [2] was 1.06; in series [3] it was 1.3.
As for `COc1ccc(/C=C/C(=O)c2ccc(OCc3cn([C@@H]4O[C@H](CO)[C@@H](O)[C@H](O)[C@H]4O)nn3)cc2)cc1OCc1ccccc1`, the CC50 with MDA-MB-468 turned out to be 64 µM; in the series with MCF7, 84 µM. The CC50 at 24 h in series [1] is 105 µM. Also, the selectivity ratio was 1.25 in series [2] and 1.64 in series [3].
In the case of `COc1cc(/C=C/C(=O)c2ccc(C#N)cc2)ccc1OCc1cn([C@@H]2O[C@H](CO)[C@@H](O)[C@H](O)[C@H]2O)nn1`, the CC50 amounted to 82 µM in the series on MDA-MB-468 and 78 µM with MCF7. Also, the CC50 at 24 h in series [1] was 88 µM. Further, the selectivity ratio in series [2] amounted to 1.13; in series [3], 1.07.
`COc1cc(/C=C/C(=O)c2ccc(OCc3cn([C@@H]4O[C@H](CO)[C@@H](O)[C@H](O)[C@H]4O)nn3)cc2)cc(OC)c1OC`: the figures for the CC50 with MDA-MB-468 and with MCF7 were 51 µM and 84 µM, respectively. For the same molecule, in series [1], the CC50 at 24 h is 54 µM. In addition, the values for the selectivity ratio in series [2] and in series [3] were 0.64 and 1.06, respectively.
In the case of `O=C(/C=C/c1cccc([N+](=O)[O-])c1)c1ccc(OCc2cn([C@@H]3O[C@H](CO)[C@@H](O)[C@H](O)[C@H]3O)nn2)cc1`, the CC50 was found to be 64 µM in the series with MDA-MB-468 and 59 µM in the series on MCF7. For the same molecule, in series [1], the CC50 at 24 h was 69 µM. Further, the selectivity ratio stood at 1.17 in series [2] and 1.07 in series [3].
For the molecule `O=C(/C=C/c1ccc(Cl)c(Cl)c1)c1ccc(OCc2cn([C@@H]3O[C@H](CO)[C@@H](O)[C@H](O)[C@H]3O)nn2)cc1`, the CC50 in the series with MDA-MB-468 was determined as 59 µM; with MCF7, 65 µM. Besides, the CC50 at 24 h in series [1] turned out to be 55 µM. In addition, the figures for the selectivity ratio in series [2] and in series [3] were 0.85 and 0.93, respectively.
